thrombin 1536: blocks human thrombin protease activity; 220,000 tested, 0.26% active; P00734; AID 1046; alpha-thrombin, Boc-VPR-AMC fluorogenic substrate cleavage; inhibition, % at 5 µM;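 active means inhibition at or above 40%; inactive means inhibition below 40%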;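 further: 0% = enzyme with no compound and 100% = wells without enzyme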
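System: Human alpha-thrombin protein | Medium: pH 7.5 Tris (50 mM) with NaCl 150 mM, Tween 20 0.05% | Times: Enzyme reaction carried out at room temperature | Detection: AMC fluorescence, 355/460 nm | Evaluation: Percent inhibition scaled between no-compound controls and no-enzyme blanks | Benchmarks: Enzyme without compound as high, wells lacking enzyme as low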
EP2 antag: EP2 receptor (human) inhibition | 260,000 tested, 0.52% active | inhibition, % at 25 µM | P43116 | C6 glioma cells expressing human EP2, cAMP TR-FRET; cells stimulated with saturating PGE2 | AID 1422;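 active means percent inhibition above 40 after rounding to a whole number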;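 further: rat C6 glioma host cells with rolipram phosphodiesterase inhibitor present; the protocol text gives 20 µM as final concentration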
FXIIa inh 1536: blocks human coagulation factor XIIa protease activity; P00748; purified FXIIa, Boc-QGR-AMC fluorogenic substrate, 2 h; inhibition, % at 5 µM; 220,000 tested, 0.3% active; in the data active means inhibition above about 40%;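 further: 0% = enzyme with no compound and 100% = blank without enzyme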
KLK5 inh: blocks human kallikrein 5 protease activity | Q9Y337 | recombinant hK5, fluorogenic AMC substrate cleavage | inhibition, % at 5 µM | 210,000 tested, 0.59% active | AID 873;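 active means inhibition of 40% or more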;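 further: 0% = enzyme controls without compound and 100% = no-enzyme blanks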
EP2 modulator: modulates human prostaglandin E2 receptor EP2 signaling | 260,000 tested, 0.83% active | EP2-expressing cells, cAMP HTRF FRET, PGE2 co-stimulation | induction, % at 25 µM | P43116;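 active means compounds whose cAMP rise, as percent of the full-agonist control response, exceeds 60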;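 further: rat C6 glioma line stably carrying human EP2 under a CMV promoter; the protocol text gives 20 µM as final concentration; 100% = response of wells given 1 µM PGE2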
FXIa inh 1536: factor XIa (human) inhibition; 220,000 tested, 0.14% active; inhibition, % at 5 µM; purified FXIa, Boc-Glu-Ala-Arg-AMC fluorogenic substrate; AID 798; P03951;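 active means inhibition of at least 40%; inactive means inhibition below 40%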;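 further: fluorescence of freed AMC excited at 355 nm; 0% = enzyme without compound and 100% = no enzyme blank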
Target sequence (P03951 19-387 limits assumed): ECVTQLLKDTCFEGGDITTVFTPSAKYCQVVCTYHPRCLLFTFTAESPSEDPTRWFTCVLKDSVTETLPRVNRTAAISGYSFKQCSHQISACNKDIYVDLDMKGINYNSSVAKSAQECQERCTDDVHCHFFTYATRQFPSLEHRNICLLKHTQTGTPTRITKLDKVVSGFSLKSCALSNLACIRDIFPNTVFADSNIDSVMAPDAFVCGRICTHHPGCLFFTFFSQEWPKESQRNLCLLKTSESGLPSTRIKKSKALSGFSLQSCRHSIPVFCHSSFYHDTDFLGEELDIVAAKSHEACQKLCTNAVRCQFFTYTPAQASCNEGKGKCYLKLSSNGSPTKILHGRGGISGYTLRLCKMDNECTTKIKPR
Target sequence (P03951 388-625 limits assumed): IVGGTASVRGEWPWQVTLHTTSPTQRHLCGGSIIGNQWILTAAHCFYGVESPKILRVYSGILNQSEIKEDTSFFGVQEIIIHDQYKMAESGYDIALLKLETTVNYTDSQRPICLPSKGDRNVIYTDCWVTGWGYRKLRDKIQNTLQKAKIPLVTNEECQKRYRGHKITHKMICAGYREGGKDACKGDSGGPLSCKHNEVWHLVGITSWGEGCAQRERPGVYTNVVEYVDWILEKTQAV
EP2 cAMP induct: EP2 receptor cAMP induction, counter-screens negative; 1,300 tested, 47% active; shares compounds with EP2 modulator; calls only at 20 µM (by protocol); C6 glioma EP2 cells, cAMP HTRF induction; plus low (about EC15) PGE2 agonist;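 active means cAMP induction above 50% in the main assay while under 30% in all four parallel counter assays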;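 further: rat C6 glioma cells stably expressing human EP2 receptor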
Starred values were filed as active, the others as inactive; i = inactive; x = no result shown; + = active, no number. A selection: hits, their analogues and other compounds. The true share with any hit is near 2.1%.

SMILES | thrombin 1536 | EP2 antag | FXIIa inh 1536 | KLK5 inh | EP2 modulator | FXIa inh 1536 | EP2 cAMP induct
O=C1C=CC(=O)N1c1ccc(O)cc1 | -5 | 8 | 7 | -9 | -55 | 5 | x
COc1cc(-c2nc3cnccn3c2NC(C)(C)C)ccc1O | x | x | x | x | -60 | x | x
O=C(Nc1ccccc1)/C(=C/c1ccccc1)c1ccccc1 | 7 | 11 | 24 | 1 | 78* | 10 | +
CCOC(=O)CN(C(=O)CSc1nnc(Cc2ccccc2)n1-c1ccc(C)cc1)c1ccccc1 | 1 | 11 | 13 | -10 | 50 | 6 | i
COc1ccccc1CNC(=O)C1(c2ccc(Cl)cc2)CC1 | 1 | 8 | 25 | -10 | 69* | 21 | i
CCOc1cc(/C=N/NC(N)=O)ccc1OC(=O)c1ccc(C)cc1 | 0 | x | 17 | -5 | 66* | 4 | i
CCCOc1ccc(C(=O)Nc2sc(C)c(C)c2C#N)cc1 | x | 13 | x | x | 2 | x | x
COc1ccc(CCN(Cc2nc(-c3ccccc3)no2)Cc2nc(-c3ccccc3)no2)cc1OC | -3 | 11 | -14 | -17 | 50 | -15 | i
C=CCOc1ccc2c(c1)C(=NO)c1cc(OCC=C)ccc1-2 | 4 | 8 | 22 | 9 | 83* | 16 | +
O=C(CNS(=O)(=O)c1cccs1)N1CCN(C2CCCCC2)C(=O)C1 | x | 6 | x | x | -15 | x | x
CC(C)C(NC(=O)OC(C)(C)C)C(=O)NC(CCC(=O)OCc1ccccc1)C(N)=O (stereo not given) | -4 | 3 | 1 | 2 | -21 | -4 | x
CC(OC(=O)c1oc2ccccc2c1COc1ccccc1)C(=O)NC(N)=O (stereo not given) | -7 | 5 | 4 | -1 | 70* | -5 | i
CCOC(=O)c1c(NC(=O)c2c(Br)cnn2CC)sc(C)c1C | 2 | 14 | 14 | -4 | 73* | 2 | +
CCCn1c(-c2cccs2)nc2c1c(=O)[nH]c(=O)n2Cc1ccccc1 | -6 | 0 | 6 | 1 | 72* | -2 | +
O=C(/C(=C/O)N=Nc1ccccc1)c1ccc(Cl)cc1 | -6 | 1 | 6 | -1 | 73* | 0 | +
COc1cccc(C2=NN(C(=O)c3cccs3)C(O)(C(F)(F)F)C2)c1 (stereo not given) | 6 | 9 | 4 | 1 | 86* | 0 | +
CCOC(=O)c1c(NC(=O)CSC(=S)N(C)C)sc(C)c1C | 0 | 9 | 17 | 12 | 66* | 22 | +
C=CCc1cccc(/C=N/NC(=O)c2ccccc2Br)c1O | -1 | 7 | 4 | x | 6 | -1 | x
CC1(C)C2CCC(C2)C1(C)NC(=O)CNCc1ccco1 (stereo not given) | x | 13 | x | x | 6 | x | x
COc1ccc(C(=O)N2CCC3(CC2)Nc2ccccc2-n2cccc23)cc1OC | x | 11 | x | x | -37 | x | x
Cc1ccc(-c2nn3c(C)nnc3s2)cc1NCc1c(F)cccc1Cl | 2 | 19 | -7 | -22 | 66* | -5 | i
O=C(C1CC1)N1CCC[C@H]1Cn1nc(-c2ccc3c(c2)OCO3)ccc1=O | x | x | x | x | -12 | x | x
CC(C)NC(=O)N1CCN(c2ccncc2S(=O)(=O)N2CCOCC2)CC1 | 1 | 3 | 6 | -17 | 9 | -2 | x
O=c1c2c(nc3n1CCCCC3)-c1ccccc1CC21CCCCC1 | 0 | 6 | 8 | -1 | 66* | 30 | +
Cc1ccc(-n2c(C)nc3oc4ccccc4c(=O)c3c2=O)cc1 | -2 | 16 | 22 | -1 | 16 | 20 | x
SMILES | thrombin 1536 | EP2 antag | FXIIa inh 1536 | KLK5 inh | EP2 modulator | FXIa inh 1536 | EP2 cAMP induct
O=C(Nc1ccccc1Oc1ccccc1)c1cnccn1 | 2 | 4 | 10 | -17 | 71* | 0 | +
CCC(c1nnnn1C1CCCC1)N(Cc1cccs1)Cc1cc2cc(OC)ccc2[nH]c1=O (stereo not given) | x | 9 | x | x | 56 | x | x
CC1=CC(C)(C)n2c(O)c(N=NC(N)=S)c3c(C)ccc1c32 | 7 | 23 | 4 | -9 | 17 | 13 | x
Cc1ccc(Cn2c(Cc3ccccc3)nc3ccccc32)cc1 | -5 | 4 | 8 | -7 | 80* | -6 | +
O=C(CSc1nc(-c2ccco2)cc(C(F)(F)F)n1)NCc1ccc(Cl)cc1 | x | 6 | x | x | -92 | x | x
CCOc1ccccc1C(=O)Nc1ccsc1C(=O)OC | -1 | 11 | 10 | -9 | 81* | 6 | +
CC(C)(C)C(=O)Nc1ccc(C(=O)N/N=C/c2ccccc2OC(=O)c2ccc(Cl)cc2)cc1 | -1 | 7 | 19 | -11 | -21 | 12 | x
CCN(c1cccc(C)c1)S(=O)(=O)c1ccc2c3c(cccc13)C(=O)N2 | -5 | 15 | -3 | -12 | 79* | -5 | +
C=CCn1c(NCc2ccc3c(c2)OCO3)nc2ccccc21 | 9 | 11 | 31 | -10 | -13 | 20 | x
O=C(O)c1ccc(-c2ccco2)n1Cc1ccccc1 | 9 | 18 | 13 | 5 | 6 | 1 | x
CCOC(=O)c1c(CC(C)C)csc1/N=C/C1C(=O)CCCC1=O | 0 | 1 | 5 | 0 | 68* | 0 | i
CCN(CC)c1nc(N)nc(N(CC)CC)n1 | x | 14 | x | x | -10 | x | x
CCC(c1nnnn1Cc1ccco1)N(Cc1cc2cc(C)cc(C)c2[nH]c1=O)CC1CCCO1 (stereo not given) | -4 | 13 | 6 | -1 | 82* | -4 | i
CCCn1c(=O)c(C(=O)NCCO)c(O)c2ccccc21 | x | 14 | x | x | 25 | x | x
CC1=C(C(=O)OCc2ccccc2)C(c2ccc(Cl)cc2Cl)NC(=O)N1CCCCCC(=O)O (stereo not given) | 1 | 7 | 17 | -2 | 66* | 12 | i
Cc1ccc(Cl)cc1NC(=S)N(Cc1ccco1)C(C)c1cccs1 (stereo not given) | 2 | 5 | -1 | 1 | 63* | -8 | i
CS(=O)(=O)NCCCNc1ccc(Cl)cc1[N+](=O)[O-] | 1 | 2 | 18 | -10 | -12 | -2 | x
CCC(c1nnnn1C1CCCCC1)N(Cc1cc2c(C)ccc(C)c2[nH]c1=O)CC1CCCO1 (stereo not given) | x | 15 | x | x | 26 | x | x
O=C(O)c1ccc(CNCc2cccc(Cl)c2Cl)cc1 | -3 | 7 | 1 | -25 | 68* | 3 | i
Cc1cc(C)c2[nH]c(=O)c(C(c3nnnn3C3CCCC3)N3CCCC3)cc2c1 (stereo not given) | x | 11 | x | x | -17 | x | x
CCOCCn1c(N2CCCC(C)C2)nc2c1c(=O)[nH]c(=O)n2C (stereo not given) | x | 3 | x | x | 4 | x | x
Cc1cc(C)cc(-c2nnc(SCc3cc(=O)[nH]c4ccccc34)o2)c1 | x | 5 | x | x | 14 | x | x
O=C(/C=C/Nc1ccccc1Oc1ccccc1)c1ccco1 | 5 | 8 | 3 | -5 | 65* | -3 | i
CCOc1ccc(-c2nn3c(-c4ccccc4)nnc3s2)cc1 | 2 | 11 | 4 | 4 | 65* | 4 | +

Source: PubChem (several laboratories)
